Laboratory results from ChEMBL document CHEMBL4665889, “Design, Synthesis, and Pharmacological Characterization of a Neutral, Non-Prodrug Thrombin Inhibitor with Good Oral Pharmacokinetics” (J Med Chem, 2020).
The source made the active and inactive calls. No cut-off for these calls is given here.

Tests used:
[1] = Clearance in Wistar rat hepatocytes at 1 uM incubated up to 90 mins by LC-MS/MS analysis; assay type: ADME, cell-based, Hepatocyte; settings: Wistar
Procedure, shortened: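 Fresh male Wistar rat hepatocytes, 1 × 10⁶ viable cells/mL, in Williams' medium E at 37 °C, pH 7.4, with 1 μM substrate and <1% acetonitrile. Samples at 2–90 min quenched in acetonitrile and analysed by LC-MS/MS.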

[2] = Volume of distribution at steady state in Wistar Hannover rat at 0.3 to 0.5 mg/kg, iv by LC-MS/MS analysis; assay type: ADME, organism-based; settings: in vivo, dose 0.3-0.5 mg/kg, time <=24 hrs, read-out: Vdss
Procedure, shortened: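 Male Wistar Hannover rats, catheterized under isoflurane; one day later iv injection into lateral tail vein at 0.3 to 0.5 mg/kg in plasma containing 2% DMSO. Blood sampled via catheter from 0.033 to 24 h. Plasma precipitated with acetonitrile, analysed by LC-MS/MS (10 mM ammonium acetate pH 3.0/acetonitrile gradient). PK parameters calculated from plasma concentrations.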

[3] = target: T1, Nuclear receptor subfamily 1 group I member 2 (Homo sapiens, UniProt O75469); test: Activation of human PXR human hepatocytes assessed as induction of CYP3A4 mRNA expression incubated for 48 hrs by qPCR analysis; assay type: ADME, tissue-based, Hepatocyte
T1 sequence (O75469 whole entry): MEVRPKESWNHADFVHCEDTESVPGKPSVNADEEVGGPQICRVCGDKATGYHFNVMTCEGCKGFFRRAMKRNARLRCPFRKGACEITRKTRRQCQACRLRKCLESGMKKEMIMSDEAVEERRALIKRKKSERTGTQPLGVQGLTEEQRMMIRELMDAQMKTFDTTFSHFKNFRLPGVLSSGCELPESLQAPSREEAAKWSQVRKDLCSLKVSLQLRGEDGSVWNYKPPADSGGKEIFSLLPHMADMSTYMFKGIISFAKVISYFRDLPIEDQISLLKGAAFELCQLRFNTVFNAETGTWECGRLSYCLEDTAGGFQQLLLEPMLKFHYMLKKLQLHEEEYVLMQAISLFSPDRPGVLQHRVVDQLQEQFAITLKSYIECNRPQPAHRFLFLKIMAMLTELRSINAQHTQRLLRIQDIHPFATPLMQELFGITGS
Procedure, shortened: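 Human hepatocytes in collagen sandwich, cultured 1 d, then treated with eight 1:3 serial concentrations for 2 consecutive days with daily media change. mRNA isolated on magnetic beads, reverse transcribed, and quantified by TaqMan qRT-PCR against actin/tubulin. Fold induction over vehicle by ΔΔCt; NOEL reported.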

[4] = Protein binding in human plasma; assay type: ADME, cell-free; settings: read-out: PPB (converted)
[5] = target: Plasminogen (Homo sapiens) (UniProt P00747); test: Inhibition of purified human plasma plasmin up to 20 uM using MeOSuc-Ala-Phe-Lys-AMC substrate incubated for 30 mins by fluorescence based assay; settings: dose microM <=20, time 30.0 min
Sequence of Plasminogen (Homo sapiens) (P00747 97-580 limits assumed): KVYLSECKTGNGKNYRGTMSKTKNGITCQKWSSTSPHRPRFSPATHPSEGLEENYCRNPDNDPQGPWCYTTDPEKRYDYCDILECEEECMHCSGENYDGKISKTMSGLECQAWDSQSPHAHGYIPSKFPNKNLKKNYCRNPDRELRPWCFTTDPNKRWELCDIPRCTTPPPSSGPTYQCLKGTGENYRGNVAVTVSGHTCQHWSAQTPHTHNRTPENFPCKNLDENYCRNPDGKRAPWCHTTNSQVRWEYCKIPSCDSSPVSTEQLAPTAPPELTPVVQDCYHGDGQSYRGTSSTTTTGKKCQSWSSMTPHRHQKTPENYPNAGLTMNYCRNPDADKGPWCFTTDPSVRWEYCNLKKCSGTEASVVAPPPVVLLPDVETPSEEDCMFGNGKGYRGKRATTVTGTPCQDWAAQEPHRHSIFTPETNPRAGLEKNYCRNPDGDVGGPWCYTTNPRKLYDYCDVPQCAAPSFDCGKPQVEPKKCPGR
Sequence of Plasminogen (Homo sapiens) (P00747 581-810 limits assumed): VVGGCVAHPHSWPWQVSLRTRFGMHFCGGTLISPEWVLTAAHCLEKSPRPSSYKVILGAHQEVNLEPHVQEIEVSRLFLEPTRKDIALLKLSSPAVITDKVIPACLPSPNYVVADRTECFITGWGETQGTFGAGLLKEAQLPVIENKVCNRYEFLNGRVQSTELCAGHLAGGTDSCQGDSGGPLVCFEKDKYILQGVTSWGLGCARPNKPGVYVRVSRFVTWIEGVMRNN
Procedure, shortened: (§1)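 Final levels: thrombin 0.02 nM; FXa 1.3 nM; FXIa 0.15 nM; plasmin 1.2 nM (substrate 50 μM); tPA 2 nM; kallikrein 0.2 nM; trypsin 0.1 nM; other AMC substrates 5 μM. FVIIa 0.5 pM coupled with tissue factor, factor X 12 nM, FXa substrate 50 μM.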

[6] = target: Plasma kallikrein (Homo sapiens) (UniProt P03952); test: Inhibition of purified human plasma kallikrein up to 20 uM using H-Pro-Phe-Arg-AMC substrate incubated for 30 mins by fluorescence based assay; settings: dose microM <=20, time 30.0 min; procedure, shortened: as §1
Sequence of Plasma kallikrein (Homo sapiens) (P03952 20-390 limits assumed): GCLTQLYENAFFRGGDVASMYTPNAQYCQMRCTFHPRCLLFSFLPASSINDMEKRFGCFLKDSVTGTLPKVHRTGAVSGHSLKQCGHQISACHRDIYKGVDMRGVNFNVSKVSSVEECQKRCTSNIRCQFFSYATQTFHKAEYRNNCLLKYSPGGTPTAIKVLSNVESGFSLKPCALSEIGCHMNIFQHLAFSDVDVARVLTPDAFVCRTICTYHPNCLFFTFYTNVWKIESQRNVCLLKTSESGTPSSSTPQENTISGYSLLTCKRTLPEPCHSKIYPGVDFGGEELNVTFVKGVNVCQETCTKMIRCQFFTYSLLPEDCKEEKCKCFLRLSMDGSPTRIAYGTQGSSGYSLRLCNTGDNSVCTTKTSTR
Sequence of Plasma kallikrein (Homo sapiens) (P03952 391-638 limits assumed): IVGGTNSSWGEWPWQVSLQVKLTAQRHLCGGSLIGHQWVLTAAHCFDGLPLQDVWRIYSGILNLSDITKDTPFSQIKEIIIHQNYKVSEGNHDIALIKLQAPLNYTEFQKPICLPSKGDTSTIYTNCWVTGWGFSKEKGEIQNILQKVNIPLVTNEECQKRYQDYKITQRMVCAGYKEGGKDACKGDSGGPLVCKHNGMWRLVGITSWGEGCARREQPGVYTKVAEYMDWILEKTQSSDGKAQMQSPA

Prothrombin = Prothrombin (Rattus norvegicus, UniProt P18292); test: Inhibition of thrombin in rat plasma; assay type: cell-free
[7] = Inhibition of thrombin in dog plasma; assay type: cell-free; settings: Canis lupus familiaris
Plasma = test: Anticoagulation activity in human plasma assessed as drug level causing doubling of APTT incubated for 3 mins; assay type: functional; settings: 0.05 h
Rattus norvegicus = test: Antithrombotic activity in HsdCpd:WU rat model of arteriovenous shunt model assessed as reduction in thrombus weight at 0.6 to 6 mg/kg/hr, iv; assay type: functional, organism-based; settings: dose mg/kg/hr 0.6-6
Procedure, shortened: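 Fasting male HsdCpd:WU rats, 300−350 g, anesthetized with Inactin (150−180 mg/kg). Jugular vein and carotid artery linked by a 10 cm PE 60 shunt. Shunt opened 20 min after iv bolus for 15 min; thrombus on nylon thread weighed.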

[8] = Toxicity in HsdCpd:WU rat model of arteriovenous shunt model assessed as prolongation of bleeding time at 0.6 to 6 mg/kg/hr, iv; assay type: organism-based; settings: in vivo, dose 0.6-6 mg/kg/hr
[9] = Terminal half-life in orally dosed healthy human; assay type: ADME, organism-based; settings: in vivo, po, read-out: beta t1/2 (converted)

## COc1cc(C(=O)N2C[C@H](C)OC[C@@H]2CCO)cc2nc(N[C@H](CF)c3cccc(Cl)c3)oc12
[1]
  CLhep predicted at 1 µM: 31.7 mL/min/kg
[2]
  Vd: 3.5 L/kg
[3]
  NOAEL: > 10000 ng/mL
[4]
  fraction unbound: 0.22
[5]
  inhibition: inactive
[6]
  inhibition: inactive
Prothrombin
  IC50: 10 nM
[7]
  IC50: 6.5 nM
Plasma
  2aPTT: 0.7 µM
Rattus norvegicus
  Activity: Dose-dependent effect
[8]
  fold change (FC): < 2
[9]
  half-life: 9.5 h
